Experimental data taken from ChEMBL document CHEMBL4689842, “EUbOPEN Chemogenomics Library wave 1” (2021).
“And” between values parts separate entries of the source, which are not always exact repeats. Identical values can stand only once.

System: U2OS
Assay: Multiplex assay against U2OS
Assay type: toxicity, cell-based
Conditions: human
Outline: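 Imaging took place on a CQ1 microscope at 37°C and 5% CO2 once compound had been added to live cells stained at seeding with Hoechst33342, BioTracker Green Microtubule Cytoskeleton Dye, MitoTracker Red and Annexin V Alexa Fluor 680. CellPathfinder machine-learning gating classed cells as Hoechst high-intensity objects or normal cells, classed normal cells as having healthy, pyknosed or fragmented nuclei, and classed pyknosed cells as mitotic or apoptotic. Tubulin, mitochondrial-mass and membrane-permeability phenotypes are per cents of the healthy-nucleus cells.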

[1] = 12 h, 1 µM, compound concentration 1 uM, replicate 1
[2] = 12 h, 1 µM, compound concentration 1 uM, replicate 2
[3] = 12 h, 10 µM, compound concentration 10 uM, replicate 1
[4] = 12 h, 10 µM, compound concentration 10 uM, replicate 2
[5] = 24 h, 1 µM, compound concentration 1 uM, replicate 1
[6] = 24 h, 1 µM, compound concentration 1 uM, replicate 2
[7] = 24 h, 10 µM, compound concentration 10 uM, replicate 1
[8] = 24 h, 10 µM, compound concentration 10 uM, replicate 2
[9] = 48 h, 1 µM, compound concentration 1 uM, replicate 1
[10] = 48 h, 1 µM, compound concentration 1 uM, replicate 2
[11] = 48 h, 10 µM, compound concentration 10 uM, replicate 1
[12] = 48 h, 10 µM, compound concentration 10 uM, replicate 2

CS(=O)(=O)N1CCCC(NC(=O)[C@H](CCC2CCCCC2)NC(=O)c2ccc(CNc3ncnc4c3nnn4-c3ccccc3)cc2)C1 (some centres not stated) [SR-301]
Population Apoptotic (%) [1]: 27% and 50% and 35%
Population Fragmented Nuclei (%) [1]: 13% and 7%
Population Healthy Nuclei (%) [1]: 74% and 76% and 79%
Population Hoechst High Intensity Objects (%) [1]: 5% and 4% and 3%
Population Membrane Permeable-Phenotype (%) [1]: 7% and 4% and 3%
Population Mitochondria Different-Phenotype (%) [1]: 11% and 9% and 8%
Population Mitotic Cells (%) [1]: 72% and 50% and 64%
Population Normal (%) [1]: 94% and 95% and 96%
Population Pyknosed Nuclei (%) [1]: 12% and 13%
Total Cell Count [1]: 200 and 294 and 192
Population Apoptotic (%) [2]: 25% and 63% and 33%
Population Fragmented Nuclei (%) [2]: 14% and 11%
Population Healthy Nuclei (%) [2]: 81% and 70% and 89%
Population Hoechst High Intensity Objects (%) [2]: 19% and 13%
Population Membrane Permeable-Phenotype (%) [2]: 10% and 2%
Population Mitochondria Different-Phenotype (%) [2]: 20% and 14% and 10%
Population Mitotic Cells (%) [2]: 75% and 36% and 66%
Population Normal (%) [2]: 80% and 86%
Population Tubulin-Different-Phenotype (%) [2]: 21% and 19% and 12%
Total Cell Count [2]: 135 and 58 and 69
Population Apoptotic (%) [3]: 81% and 62% and 53%
Population Fragmented Nuclei (%) [3]: 21% and 23% and 11%
Population Healthy Nuclei (%) [3]: 27% and 44% and 78%
Population Hoechst High Intensity Objects (%) [3]: 10% and 5%
Population Mitochondria Different-Phenotype (%) [3]: 39% and 28% and 22%
Population Mitotic Cells (%) [3]: 18% and 37% and 46%
Population Normal (%) [3]: 89% and 94%
Population Tubulin-Different-Phenotype (%) [3]: 39% and 52% and 28%
Total Cell Count [3]: 202 and 154 and 295
Population Apoptotic (%) [4]: 80% and 75% and 41%
Population Fragmented Nuclei (%) [4]: 39% and 27%
Population Healthy Nuclei (%) [4]: 20% and 25% and 58%
Population Hoechst High Intensity Objects (%) [4]: 4% and 2%
Population Membrane Permeable-Phenotype (%) [4]: 61% and 54% and 30%
Population Mitochondria Different-Phenotype (%) [4]: 66% and 54% and 34%
Population Mitotic Cells (%) [4]: 20% and 25% and 58%
Population Normal (%) [4]: 95% and 97%
Population Pyknosed Nuclei (%) [4]: 39% and 47% and 20%
Population Tubulin-Different-Phenotype (%) [4]: 55% and 54% and 34%
Total Cell Count [4]: 89 and 86 and 105
Population Apoptotic (%) [5]: 47% and 48%
Population Fragmented Nuclei (%) [5]: 10% and 5%
Population Healthy Nuclei (%) [5]: 82% and 75%
Population Hoechst High Intensity Objects (%) [5]: 3% and 0%
Population Membrane Permeable-Phenotype (%) [5]: 5% and 3% and 2%
Population Mitochondria Different-Phenotype (%) [5]: 6% and 8%
Population Mitotic Cells (%) [5]: 52% and 51%
Population Normal (%) [5]: 96% and 99%
Population Pyknosed Nuclei (%) [5]: 14% and 7%
Total Cell Count [5]: 350 and 199 and 225
Population Fragmented Nuclei (%) [6]: 12% and 7%
Population Healthy Nuclei (%) [6]: 78% and 80% and 86%
Population Membrane Permeable-Phenotype (%) [6]: 7% and 6%
Population Mitochondria Different-Phenotype (%) [6]: 20% and 10%
Population Mitotic Cells (%) [6]: 87% and 60% and 55%
Population Normal (%) [6]: 80% and 95%
Population Pyknosed Nuclei (%) [6]: 9% and 12% and 6%
Population Tubulin-Different-Phenotype (%) [6]: 13% and 26% and 14%
Total Cell Count [6]: 148 and 64 and 84
Population Apoptotic (%) [7]: 96% and 87% and 65%
Population Healthy Nuclei (%) [7]: 25% and 39% and 75%
Population Mitochondria Different-Phenotype (%) [7]: 29% and 16% and 13%
Population Normal (%) [7]: 89% and 92% and 96%
Population Pyknosed Nuclei (%) [7]: 39% and 38% and 13%
Population Tubulin-Different-Phenotype (%) [7]: 37% and 63% and 44%
Total Cell Count [7]: 235 and 159 and 307
Population Apoptotic (%) [8]: 91% and 94% and 89%
Population Fragmented Nuclei (%) [8]: 25% and 32% and 19%
Population Hoechst High Intensity Objects (%) [8]: 15% and 21% and 9%
Population Mitotic Cells (%) [8]: 8% and 5% and 10%
Population Normal (%) [8]: 84% and 78% and 90%
Population Pyknosed Nuclei (%) [8]: 49% and 50% and 21%
Total Cell Count [8]: 98 and 89 and 110
Population Apoptotic (%) [9]: 58% and 30%
Population Fragmented Nuclei (%) [9]: 3%
Population Healthy Nuclei (%) [9]: 84% and 87%
Population Hoechst High Intensity Objects (%) [9]: 1% and 0%
Population Membrane Permeable-Phenotype (%) [9]: 2% and 1%
Population Mitochondria Different-Phenotype (%) [9]: 9% and 7%
Population Mitotic Cells (%) [9]: 41% and 69% and 74%
Population Normal (%) [9]: 98% and 99%
Population Pyknosed Nuclei (%) [9]: 7%
Total Cell Count [9]: 208 and 559 and 312
Population Apoptotic (%) [10]: 38% and 21% and 25%
Population Fragmented Nuclei (%) [10]: 4% and 7% and 9%
Population Healthy Nuclei (%) [10]: 83% and 76%
Population Membrane Permeable-Phenotype (%) [10]: 7% and 3%
Population Mitochondria Different-Phenotype (%) [10]: 13% and 8% and 12%
Population Mitotic Cells (%) [10]: 61% and 78% and 75%
Population Normal (%) [10]: 92% and 96% and 85%
Population Pyknosed Nuclei (%) [10]: 12% and 8% and 13%
Total Cell Count [10]: 84 and 114 and 231
Population Apoptotic (%) [11]: 92% and 85% and 62%
Population Mitochondria Different-Phenotype (%) [11]: 17% and 14% and 9%
Population Normal (%) [11]: 89% and 91% and 96%
Population Tubulin-Different-Phenotype (%) [11]: 37% and 75% and 53%
Total Cell Count [11]: 372 and 170 and 387
Population Apoptotic (%) [12]: 96% and 100% and 84%
Population Fragmented Nuclei (%) [12]: 23% and 17% and 12%
Population Healthy Nuclei (%) [12]: 38% and 68%
Population Membrane Permeable-Phenotype (%) [12]: 85% and 44%
Population Mitochondria Different-Phenotype (%) [12]: 81% and 74% and 35%
Population Mitotic Cells (%) [12]: 3% and 0% and 15%
Population Normal (%) [12]: 76% and 80% and 92%
Population Pyknosed Nuclei (%) [12]: 38% and 30% and 19%
Population Tubulin-Different-Phenotype (%) [12]: 81% and 82% and 30%
Total Cell Count [12]: 84 and 107 and 142
